Reference: ChEMBL document CHEMBL1152796, “Azole antimicrobial pharmacophore-based tetrazoles: synthesis and biological evaluation as potential antimicrobial and anticonvulsant agents” (Bioorg Med Chem, 2009)
Values after ≈ are worked out from the molar mass of the structure shown. Active and inactive are the calls of the source. The calls are words filed in the database; no cut-off is given here.

Tested on: Mus musculus
Assay: Anticonvulsant activity in Wister albino mouse assessed as protection against maximal electroshock-induced seizures at 300 mg/kg, ip administered 30 mins before metrazole challenge measured after 30 mins
Format: functional
Details: route intraperitoneal

| Compound | Activity [%] |
| --- | --- |
| O=C(Cn1nnnc1Cc1ccccc1)c1ccc(Cl)cc1 | 0 |

Tested on: Aspergillus fumigatus
Assay: Antifungal activity against Aspergillus fumigatus isolate at 1 mg/mL after 7 days by agar diffusion method
Format: functional
Details: 168 h, read-out: Diameter of inhibition zone
Summary of the method: (§1)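 Agar disc diffusion: 5 mm sterile paper discs soaked in 1 mg/mL test solution in DMSO were placed on agar seeded with the organism, in triplicate, with a DMSO-only control. Bacterial plates were incubated at 37 °C for 24 h and fungal plates for 7 days. Read-out was the average inhibition-zone diameter in mm. Fungi were clinical isolates.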

| Compound | zone of inhibition at 1000 µg/mL [mm] |
| --- | --- |
| O=C(COC(Cn1nnc(-c2ccccc2)n1)c1ccc(Cl)cc1)NNC(=S)Nc1ccccc1 (configuration not stated) | ≥ 14 |
| Cc1cc(C)n(C(=O)COC(Cn2nnc(-c3ccccc3)n2)c2ccc(Cl)cc2)n1 (configuration not stated) | ≥ 14 |

Tested on: Micrococcus luteus
Assay: Antibacterial activity against Micrococcus luteus ATCC 21881 at 1 mg/mL after 24 hrs by agar diffusion method
Format: functional
Details: ATCC 21881, 24 h, read-out: Diameter of inhibition zone
Summary of the method: as §1

| Compound | zone of inhibition at 1000 µg/mL [mm] |
| --- | --- |
| O=C(COC(Cn1nnc(-c2ccccc2)n1)c1ccc(Cl)cc1)NNC(=S)Nc1ccccc1 (configuration not stated) | ≥ 14 |
| Cc1cc(C)n(C(=O)COC(Cn2nnc(-c3ccccc3)n2)c2ccc(Cl)cc2)n1 (configuration not stated) | ≥ 14 |

Tested on: Klebsiella pneumoniae
Assay: Antibacterial activity against Klebsiella pneumoniae isolate at 1 mg/mL after 24 hrs by agar diffusion method
Format: functional
Details: read-out: Diameter of inhibition zone
Summary of the method: as §1

| Compound | zone of inhibition at 1000 µg/mL [mm] |
| --- | --- |
| O=C(COC(Cn1nnc(-c2ccccc2)n1)c1ccc(Cl)cc1)NNC(=S)Nc1ccccc1 (configuration not stated) | ≥ 14 |
| Cc1cc(C)n(C(=O)COC(Cn2nnc(-c3ccccc3)n2)c2ccc(Cl)cc2)n1 (configuration not stated) | ≥ 14 |

Tested on: Bacillus subtilis
Assay: Antibacterial activity against Bacillus subtilis NRRL B-14819 after 24 to 48 hrs by twofold serial dilution method
Format: functional
Details: not given
Summary of the method: (§2)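 Broth microdilution in Müller–Hinton broth. DMSO stocks at 800 were diluted twofold from 400 down to 6.25. Wells received 10^6 CFU/mL bacterial suspension and were incubated at 36 °C for 24–48 h, with controls. MIC was read per well. Duplicate assays; run only for compounds giving inhibition zones ≥14 mm.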

| Compound | MIC [µg/mL] |
| --- | --- |
| O=C(COC(Cn1nnc(-c2ccccc2)n1)c1ccc(Cl)cc1)NNC(=S)Nc1ccccc1 (configuration not stated) | 100 (≈ 197 µM) |
| Cc1cc(C)n(C(=O)COC(Cn2nnc(-c3ccccc3)n2)c2ccc(Cl)cc2)n1 (configuration not stated) | 25 (≈ 57.2 µM) |

Tested on: Pseudomonas aeruginosa
Assay: Antibacterial activity against Pseudomonas aeruginosa ATCC 27853 after 24 to 48 hrs by twofold serial dilution method
Format: functional
Details: not given
Summary of the method: as §2

| Compound | MIC [µg/mL] |
| --- | --- |
| O=C(COC(Cn1nnc(-c2ccccc2)n1)c1ccc(Cl)cc1)NNC(=S)Nc1ccccc1 (configuration not stated) | ≥ 200 |
| Cc1cc(C)n(C(=O)COC(Cn2nnc(-c3ccccc3)n2)c2ccc(Cl)cc2)n1 (configuration not stated) | 100 (≈ 229 µM) |

Tested on: Aspergillus niger
Assay: Antifungal activity against Aspergillus niger isolate after 72 hrs by twofold serial dilution method
Format: functional, organism-based
Details: not given

| Compound | Activity |
| --- | --- |
| O=C(COC(Cn1nnc(-c2ccccc2)n1)c1ccc(Cl)cc1)NNC(=S)Nc1ccccc1 (configuration not stated) | inactive |
| Cc1cc(C)n(C(=O)COC(Cn2nnc(-c3ccccc3)n2)c2ccc(Cl)cc2)n1 (configuration not stated) | inactive |

Tested on: Mus musculus
Assay: Anticonvulsant activity in Wister albino mouse assessed as protection against subcutaneous metrazole-induced seizures at 300 mg/kg, ip administered 30 mins before metrazole challenge measured after 30 mins
Format: functional
Details: not given
Summary of the method: (§3)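 Wistar albino mice, either sex, 25–30 g, 3 months old, in groups of six. Compounds in DMSO were given ip at 30, 100 or 300 mg/kg; vehicle-only controls. After 30 min, metrazole 100 mg/kg in DMSO was injected sc at the posterior midline. Protection meant absence of any clonic spasm lasting ≥5 s; scored as protected/tested.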

| Compound | Activity [%] |
| --- | --- |
| O=C(COC(Cn1nnc(-c2ccccc2)n1)c1ccc(Cl)cc1)NNC(=S)Nc1ccccc1 (configuration not stated) | 0 |
| O=C(Cn1nnnc1Cc1ccccc1)c1ccc(Cl)cc1 | 0 |

Tested on: Pseudomonas aeruginosa
Assay: Antibacterial activity against Pseudomonas aeruginosa ATCC 27853 at 1 mg/mL after 24 hrs by agar diffusion method
Format: functional
Details: ATCC 27853, 24 h, read-out: Diameter of inhibition zone
Summary of the method: as §1

| Compound | zone of inhibition at 1000 µg/mL [mm] |
| --- | --- |
| O=C(COC(Cn1nnc(-c2ccccc2)n1)c1ccc(Cl)cc1)NNC(=S)Nc1ccccc1 (configuration not stated) | ≥ 14 |
| Cc1cc(C)n(C(=O)COC(Cn2nnc(-c3ccccc3)n2)c2ccc(Cl)cc2)n1 (configuration not stated) | ≥ 14 |

Tested on: Staphylococcus aureus
Assay: Antibacterial activity against Staphylococcus aureus ATCC 6538 at 1 mg/mL after 24 hrs by agar diffusion method
Format: functional
Details: ATCC 6538, 24 h, read-out: Diameter of inhibition zone
Summary of the method: as §1

| Compound | zone of inhibition at 1000 µg/mL [mm] |
| --- | --- |
| O=C(COC(Cn1nnc(-c2ccccc2)n1)c1ccc(Cl)cc1)NNC(=S)Nc1ccccc1 (configuration not stated) | ≥ 14 |
| Cc1cc(C)n(C(=O)COC(Cn2nnc(-c3ccccc3)n2)c2ccc(Cl)cc2)n1 (configuration not stated) | ≥ 14 |

Tested on: Pichia kudriavzevii
Assay: Antifungal activity against Candida krusei isolate after 72 hrs by twofold serial dilution method
Format: functional, organism-based
Details: not given

| Compound | Activity |
| --- | --- |
| O=C(COC(Cn1nnc(-c2ccccc2)n1)c1ccc(Cl)cc1)NNC(=S)Nc1ccccc1 (configuration not stated) | inactive |
| Cc1cc(C)n(C(=O)COC(Cn2nnc(-c3ccccc3)n2)c2ccc(Cl)cc2)n1 (configuration not stated) | inactive |

Tested on: Escherichia coli
Assay: Antibacterial activity against Escherichia coli ATCC 25922 after 24 to 48 hrs by twofold serial dilution method
Format: functional
Details: not given
Summary of the method: as §2

| Compound | MIC [µg/mL] |
| --- | --- |
| O=C(COC(Cn1nnc(-c2ccccc2)n1)c1ccc(Cl)cc1)NNC(=S)Nc1ccccc1 (configuration not stated) | ≥ 200 |
| Cc1cc(C)n(C(=O)COC(Cn2nnc(-c3ccccc3)n2)c2ccc(Cl)cc2)n1 (configuration not stated) | 50 (≈ 114 µM) |

Tested on: Bacillus subtilis
Assay: Antibacterial activity against Bacillus subtilis NRRL B-14819 at 1 mg/mL after 24 hrs by agar diffusion method
Format: functional
Details: read-out: Diameter of inhibition zone
Summary of the method: as §1

| Compound | zone of inhibition at 1000 µg/mL [mm] |
| --- | --- |
| O=C(COC(Cn1nnc(-c2ccccc2)n1)c1ccc(Cl)cc1)NNC(=S)Nc1ccccc1 (configuration not stated) | ≥ 14 |
| Cc1cc(C)n(C(=O)COC(Cn2nnc(-c3ccccc3)n2)c2ccc(Cl)cc2)n1 (configuration not stated) | ≥ 14 |

Tested on: Trichophyton rubrum
Assay: Antifungal activity against Trichophyton rubrum isolate after 72 hrs by twofold serial dilution method
Format: functional, organism-based
Details: not given

| Compound | Activity |
| --- | --- |
| O=C(COC(Cn1nnc(-c2ccccc2)n1)c1ccc(Cl)cc1)NNC(=S)Nc1ccccc1 (configuration not stated) | inactive |
| Cc1cc(C)n(C(=O)COC(Cn2nnc(-c3ccccc3)n2)c2ccc(Cl)cc2)n1 (configuration not stated) | inactive |

Tested on: Micrococcus luteus
Assay: Antibacterial activity against Micrococcus luteus ATCC 21881 after 24 to 48 hrs by twofold serial dilution method
Format: functional
Details: not given
Summary of the method: as §2

| Compound | MIC [µg/mL] |
| --- | --- |
| O=C(COC(Cn1nnc(-c2ccccc2)n1)c1ccc(Cl)cc1)NNC(=S)Nc1ccccc1 (configuration not stated) | ≥ 200 |
| Cc1cc(C)n(C(=O)COC(Cn2nnc(-c3ccccc3)n2)c2ccc(Cl)cc2)n1 (configuration not stated) | 50 (≈ 114 µM) |

Tested on: Staphylococcus aureus
Assay: Antibacterial activity against Staphylococcus aureus ATCC 6538 after 24 to 48 hrs by twofold serial dilution method
Format: functional
Details: not given
Summary of the method: as §2

| Compound | MIC [µg/mL] |
| --- | --- |
| O=C(COC(Cn1nnc(-c2ccccc2)n1)c1ccc(Cl)cc1)NNC(=S)Nc1ccccc1 (configuration not stated) | 50 (≈ 98.4 µM) |
| Cc1cc(C)n(C(=O)COC(Cn2nnc(-c3ccccc3)n2)c2ccc(Cl)cc2)n1 (configuration not stated) | 12.5 (≈ 28.6 µM) |

Tested on: Mus musculus
Assay: Anticonvulsant activity in Wister albino mouse assessed as protection against subcutaneous metrazole-induced seizures at 100 mg/kg, ip administered 30 mins before metrazole challenge measured after 30 mins
Format: functional
Details: route intraperitoneal
Summary of the method: as §3

| Compound | Activity [%] |
| --- | --- |
| O=C(COC(Cn1nnc(-c2ccccc2)n1)c1ccc(Cl)cc1)NNC(=S)Nc1ccccc1 (configuration not stated) | 80 |
| Cc1cc(C)n(C(=O)COC(Cn2nnc(-c3ccccc3)n2)c2ccc(Cl)cc2)n1 (configuration not stated) | 0 |
| O=C(Cn1nnnc1Cc1ccccc1)c1ccc(Cl)cc1 | 50 |

Tested on: Candida albicans
Assay: Antifungal activity against Candida albicans isolate at 1 mg/mL after 7 days by twofold serial dilution method
Format: functional
Details: 168 h, read-out: Diameter of inhibition zone

| Compound | zone of inhibition at 1000 µg/mL [mm] |
| --- | --- |
| O=C(COC(Cn1nnc(-c2ccccc2)n1)c1ccc(Cl)cc1)NNC(=S)Nc1ccccc1 (configuration not stated) | ≥ 14 |
| Cc1cc(C)n(C(=O)COC(Cn2nnc(-c3ccccc3)n2)c2ccc(Cl)cc2)n1 (configuration not stated) | ≥ 14 |

Tested on: Mus musculus
Assay: Anticonvulsant activity in Wister albino mouse assessed as protection against maximal electroshock-induced seizures at 100 mg/kg, ip administered 30 mins before metrazole challenge measured after 30 mins
Format: functional
Details: route intraperitoneal

| Compound | Activity [%] |
| --- | --- |
| O=C(COC(Cn1nnc(-c2ccccc2)n1)c1ccc(Cl)cc1)NNC(=S)Nc1ccccc1 (configuration not stated) | 67 |
| Cc1cc(C)n(C(=O)COC(Cn2nnc(-c3ccccc3)n2)c2ccc(Cl)cc2)n1 (configuration not stated) | 0 |
| O=C(Cn1nnnc1Cc1ccccc1)c1ccc(Cl)cc1 | 50 |

Tested on: Mus musculus
Assay: Anticonvulsant activity in Wister albino mouse assessed as protection against subcutaneous metrazole-induced seizures at 30 mg/kg, ip administered 30 mins before metrazole challenge measured after 30 mins
Format: functional
Details: not given
Summary of the method: as §3

| Compound | Activity [%] |
| --- | --- |
| O=C(COC(Cn1nnc(-c2ccccc2)n1)c1ccc(Cl)cc1)NNC(=S)Nc1ccccc1 (configuration not stated) | 0 |
| O=C(Cn1nnnc1Cc1ccccc1)c1ccc(Cl)cc1 | 0 |

Tested on: Candida tropicalis
Assay: Antifungal activity against Candida tropicalis isolate after 72 hrs by twofold serial dilution method
Format: functional, organism-based
Details: not given

| Compound | Activity |
| --- | --- |
| O=C(COC(Cn1nnc(-c2ccccc2)n1)c1ccc(Cl)cc1)NNC(=S)Nc1ccccc1 (configuration not stated) | inactive |
| Cc1cc(C)n(C(=O)COC(Cn2nnc(-c3ccccc3)n2)c2ccc(Cl)cc2)n1 (configuration not stated) | inactive |

Tested on: Escherichia coli
Assay: Antibacterial activity against Escherichia coli ATCC 25922 at 1 mg/mL after 24 hrs by agar diffusion method
Format: functional
Details: ATCC 25922, 24 h, read-out: Diameter of inhibition zone
Summary of the method: as §1

| Compound | zone of inhibition at 1000 µg/mL [mm] |
| --- | --- |
| O=C(COC(Cn1nnc(-c2ccccc2)n1)c1ccc(Cl)cc1)NNC(=S)Nc1ccccc1 (configuration not stated) | ≥ 14 |
| Cc1cc(C)n(C(=O)COC(Cn2nnc(-c3ccccc3)n2)c2ccc(Cl)cc2)n1 (configuration not stated) | ≥ 14 |

Tested on: Klebsiella pneumoniae
Assay: Antibacterial activity against Klebsiella pneumoniae isolate after 24 to 48 hrs by twofold serial dilution method
Format: functional
Details: not given
Summary of the method: as §2

| Compound | MIC [µg/mL] |
| --- | --- |
| O=C(COC(Cn1nnc(-c2ccccc2)n1)c1ccc(Cl)cc1)NNC(=S)Nc1ccccc1 (configuration not stated) | ≥ 200 |
| Cc1cc(C)n(C(=O)COC(Cn2nnc(-c3ccccc3)n2)c2ccc(Cl)cc2)n1 (configuration not stated) | 100 (≈ 229 µM) |
